Test results as given in ChEMBL document CHEMBL1158730, “Sesquiterpenoids from Pulicaria canariensis and their cytotoxic activities” (J Nat Prod, 2005).
pIC50: −log10 of the molar value. Active and inactive are the calls of the source. The calls are words filed in the database; no cut-off is given here.

How the values were obtained:
Assay type in all cases: functional, cell-based
HL-60 [1] = assay: Cytotoxicity against human HL60 cells by MTT assay
Outline: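 HL-60 cells grown in suspension in RPMI-1640 with 10% heat-inactivated FBS, penicillin 100 units/mL and streptomycin 100 μg/mL, at 37 °C in humidified 95% air/5% CO2. Density kept below 1 × 10^6 cells/mL. Viability read by MTT; IC50 (μM) given as mean ± spread.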

HL-60 [2] = assay: Induction of apoptosis in human HL60 cells assessed as cleavage of PARP-1 after 12 hrs by Western blot analysis
Outline: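 HL-60 cells treated for 12 h at the indicated concentrations. Total lysates immunoblotted with a PARP-1 monoclonal antibody that detects the native 116 kDa and cleaved 85 kDa forms. Etoposide 10 μM served as positive control.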

HL-60 [3] = assay: Induction of apoptosis in human HL60 cells assessed as activation of caspase 8 at after 12 hrs
Outline: (§1)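 HL-60 cells exposed to increasing concentrations for 12 h, then harvested. Cytosolic or total lysates assayed with colorimetric substrates, DEVD-pNA for caspase-3 and IETD-pNA for caspase-8. Activity expressed as x-fold over untreated control. A representative experiment run in duplicate.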

HL-60 [4] = assay: Induction of apoptosis in human HL60 cells assessed as activation of caspase 3 after 12 hrs; outline: as §1
HL-60 [5] = assay: Induction of apoptosis in human HL60 cells assessed as accumulation […] at 30 uM after 12 hrs by flow cytometry
Outline: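 HL-60 cells incubated at 30 μM for 12 h. DNA content analysed by flow cytometry to follow the diploid-to-hypodiploid shift and the cell-cycle phase distribution.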

HL-60 [6] = assay: Induction of apoptosis in human HL60 cells assessed as nuclear chromatin condensation by Hoechst 33258 based fluorescent microscopy
Outline: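 HL-60 cells cultured 12 h without or with the indicated doses, then stained with Hoechst 33258. Condensed/fragmented chromatin scored by fluorescence microscopy as the percentage of apoptotic cells. Etoposide 10 μM as positive control. Points are the average (±SE) of triplicates from a representative experiment.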

`CC(=O)OC/C1=C/CC[C@@]2(C)O[C@@H]2[C@@H](OC(C)=O)[C@@H](C(C)C)[C@H](OC(C)=O)C1` was tested, and the pIC50 (HL-60 [1]) was 3.53.
`CC(=O)O[C@@H]1/C=C(\C)CC[C@H]2O[C@@]2(C=O)C[C@@H](OC(C)=O)[C@@H]1C(C)C` [PULICANARAL A] was tested, and the pIC50 (HL-60 [1]) was 3.94.
For `CC(=O)O[C@H]1[C@@H](C(C)C)[C@H](OC(C)=O)C[C@]2(C=O)O[C@@H]2CC[C@@]2(C)O[C@@H]12` [PULICANARAL B], the pIC50 (HL-60 [1]) was 3.58.
In the case of `C=C1CC[C@@H](C(C)C)[C@H]2[C@@H]1CC[C@@H]2C(=O)CO` [PULIOPLOPANONE A], the pIC50 (HL-60 [1]) was 3.62.
`C=C1CC/C=C(/COC(C)=O)C[C@@H](OC(C)=O)[C@H](C(C)C)[C@H](OC(C)=O)C1=O` [TRIACETOXY PULICANONE] was tested, and the Activity (HL-60 [2]) was “Active”, the Activity (HL-60 [3]) was “Active” and the Activity (HL-60 [4]) was “Active”. For the same compound, the Activity (HL-60 [5]) was “Active”, the pIC50 (HL-60 [1]) was 4.70 and the Activity (HL-60 [6]) was “Dose-dependent effect”.
